Conditions in all cases: stereoisomer not certain
For one test, the target named is T1, UniProt Q8VGC6.
T1 sequence (whole entry): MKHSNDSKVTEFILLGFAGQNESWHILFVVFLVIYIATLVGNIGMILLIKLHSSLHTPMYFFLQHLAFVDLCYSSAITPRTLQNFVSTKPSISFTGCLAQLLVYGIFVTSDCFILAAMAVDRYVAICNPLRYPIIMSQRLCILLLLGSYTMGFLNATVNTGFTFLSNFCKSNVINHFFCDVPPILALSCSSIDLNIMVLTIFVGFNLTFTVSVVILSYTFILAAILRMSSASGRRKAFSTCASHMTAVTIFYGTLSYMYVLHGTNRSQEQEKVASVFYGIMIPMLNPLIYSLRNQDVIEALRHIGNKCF
The essentials:
(§1)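 Assay methods differ from source to source, frequently being transient luciferase assays in mammalian cell lines. For each receptor–molecule pair, the label responsive (active) applies when the original authors judged the measured signal statistically different from baseline, and non-responsive (inactive) applies otherwise.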

The target in a further test is T2, UniProt Q8VGD7.
T2 sequence (whole entry): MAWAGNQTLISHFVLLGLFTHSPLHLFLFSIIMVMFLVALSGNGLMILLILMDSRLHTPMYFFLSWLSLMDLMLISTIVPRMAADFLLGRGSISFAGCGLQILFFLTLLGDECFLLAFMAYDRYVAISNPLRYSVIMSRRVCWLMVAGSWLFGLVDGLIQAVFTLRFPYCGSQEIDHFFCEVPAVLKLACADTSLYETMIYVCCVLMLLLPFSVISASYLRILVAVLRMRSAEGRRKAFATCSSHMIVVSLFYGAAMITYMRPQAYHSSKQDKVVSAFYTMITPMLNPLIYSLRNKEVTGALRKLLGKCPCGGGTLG
The essentials:
as §1

A further test deals with T3, UniProt Q8VGH1.
T3 sequence (whole entry): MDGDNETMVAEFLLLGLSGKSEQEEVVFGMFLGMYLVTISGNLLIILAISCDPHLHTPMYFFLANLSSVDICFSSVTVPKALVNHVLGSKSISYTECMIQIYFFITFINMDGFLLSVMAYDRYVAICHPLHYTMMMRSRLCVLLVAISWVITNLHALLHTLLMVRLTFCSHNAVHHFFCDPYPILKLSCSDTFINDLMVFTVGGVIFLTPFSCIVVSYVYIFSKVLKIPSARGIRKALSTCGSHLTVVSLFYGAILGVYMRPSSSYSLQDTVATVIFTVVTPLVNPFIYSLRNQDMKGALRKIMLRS
The essentials:
as §1

The target of a further test is T4, UniProt Q8VGJ1.
T4 sequence (whole entry): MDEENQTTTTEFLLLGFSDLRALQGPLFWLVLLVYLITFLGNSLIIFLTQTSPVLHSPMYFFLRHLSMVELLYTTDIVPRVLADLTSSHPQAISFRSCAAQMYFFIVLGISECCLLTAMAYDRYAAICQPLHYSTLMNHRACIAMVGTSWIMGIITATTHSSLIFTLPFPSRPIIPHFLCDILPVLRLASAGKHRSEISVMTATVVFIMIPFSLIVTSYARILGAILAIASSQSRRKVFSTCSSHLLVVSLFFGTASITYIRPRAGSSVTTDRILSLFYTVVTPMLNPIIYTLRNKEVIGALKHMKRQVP
The essentials: as §1

The next test addresses T5, UniProt Q8VGJ3.
T5 sequence (whole entry): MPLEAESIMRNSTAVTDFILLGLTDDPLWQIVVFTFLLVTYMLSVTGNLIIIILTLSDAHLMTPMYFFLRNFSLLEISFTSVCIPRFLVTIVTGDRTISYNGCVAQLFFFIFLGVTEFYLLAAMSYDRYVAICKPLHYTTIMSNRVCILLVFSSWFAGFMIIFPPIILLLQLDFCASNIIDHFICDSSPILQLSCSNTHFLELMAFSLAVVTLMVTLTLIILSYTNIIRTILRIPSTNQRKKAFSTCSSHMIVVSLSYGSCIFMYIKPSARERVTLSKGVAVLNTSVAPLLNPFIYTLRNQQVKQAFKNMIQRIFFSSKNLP
The essentials: as §1

In another test the target is T6, UniProt Q8VGJ5.
T6 sequence (whole entry): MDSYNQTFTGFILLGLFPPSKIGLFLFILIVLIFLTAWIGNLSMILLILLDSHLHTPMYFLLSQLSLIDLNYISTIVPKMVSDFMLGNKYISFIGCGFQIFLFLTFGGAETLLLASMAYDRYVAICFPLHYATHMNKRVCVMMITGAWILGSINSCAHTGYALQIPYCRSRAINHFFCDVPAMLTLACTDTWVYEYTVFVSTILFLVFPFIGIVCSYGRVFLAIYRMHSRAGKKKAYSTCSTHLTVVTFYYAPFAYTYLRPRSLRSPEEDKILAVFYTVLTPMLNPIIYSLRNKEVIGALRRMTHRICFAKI
The essentials: as §1

The target in another test is T7, UniProt Q8VGL0.
T7 sequence (whole entry): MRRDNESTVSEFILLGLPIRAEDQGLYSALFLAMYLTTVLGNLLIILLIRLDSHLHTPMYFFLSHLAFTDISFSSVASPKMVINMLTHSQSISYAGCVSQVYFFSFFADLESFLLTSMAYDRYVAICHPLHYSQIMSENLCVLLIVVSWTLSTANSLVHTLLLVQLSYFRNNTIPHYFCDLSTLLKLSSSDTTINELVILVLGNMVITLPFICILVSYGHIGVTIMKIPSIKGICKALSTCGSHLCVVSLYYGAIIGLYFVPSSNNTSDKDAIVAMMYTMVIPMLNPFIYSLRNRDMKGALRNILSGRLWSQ
The essentials: as §1

The next test has as its target T8, UniProt Q8VGL7.
T8 sequence (whole entry): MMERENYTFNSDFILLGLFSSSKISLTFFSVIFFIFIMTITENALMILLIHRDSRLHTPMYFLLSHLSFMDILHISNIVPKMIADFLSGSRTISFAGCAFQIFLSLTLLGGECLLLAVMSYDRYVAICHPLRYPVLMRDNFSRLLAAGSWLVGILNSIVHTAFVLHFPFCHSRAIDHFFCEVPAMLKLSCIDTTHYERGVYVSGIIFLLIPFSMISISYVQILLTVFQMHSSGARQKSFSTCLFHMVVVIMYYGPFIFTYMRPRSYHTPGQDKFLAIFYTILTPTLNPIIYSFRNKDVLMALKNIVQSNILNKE
The essentials:
as §1

The target of a further test is T9, UniProt Q8VGM2.
T9 sequence (whole entry): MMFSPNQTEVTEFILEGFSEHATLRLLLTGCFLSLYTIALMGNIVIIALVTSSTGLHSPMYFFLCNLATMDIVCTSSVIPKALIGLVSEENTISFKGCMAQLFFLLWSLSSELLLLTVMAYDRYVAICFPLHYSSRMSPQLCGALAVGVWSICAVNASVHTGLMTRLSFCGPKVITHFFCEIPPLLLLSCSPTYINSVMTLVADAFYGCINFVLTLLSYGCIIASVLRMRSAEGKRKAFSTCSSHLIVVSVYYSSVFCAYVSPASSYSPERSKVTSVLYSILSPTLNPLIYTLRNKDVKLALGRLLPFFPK
The essentials:
as §1

A further test addresses T10, UniProt Q8VGP6.
T10 sequence (whole entry): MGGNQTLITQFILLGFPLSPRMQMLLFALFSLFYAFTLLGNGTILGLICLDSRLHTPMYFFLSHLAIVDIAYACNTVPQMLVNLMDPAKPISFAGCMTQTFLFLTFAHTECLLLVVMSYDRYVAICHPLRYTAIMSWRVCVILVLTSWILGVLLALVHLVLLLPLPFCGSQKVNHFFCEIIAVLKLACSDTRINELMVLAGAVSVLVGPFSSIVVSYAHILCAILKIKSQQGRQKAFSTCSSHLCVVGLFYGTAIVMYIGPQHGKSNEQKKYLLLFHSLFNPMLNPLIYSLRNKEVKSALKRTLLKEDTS
The essentials: as §1

Another test concerns the target T11, UniProt Q8VGQ3.
T11 sequence (whole entry): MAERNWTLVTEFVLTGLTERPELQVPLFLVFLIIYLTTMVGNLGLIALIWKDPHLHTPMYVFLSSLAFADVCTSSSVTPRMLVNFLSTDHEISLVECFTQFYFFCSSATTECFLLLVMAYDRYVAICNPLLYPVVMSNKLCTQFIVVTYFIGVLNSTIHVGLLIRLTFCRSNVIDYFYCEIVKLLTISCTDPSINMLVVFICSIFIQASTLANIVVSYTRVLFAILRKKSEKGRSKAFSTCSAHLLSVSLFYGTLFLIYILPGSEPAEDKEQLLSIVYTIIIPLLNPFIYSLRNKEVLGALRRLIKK
The essentials:
as §1

Another test addresses T12, UniProt Q8VGT4.
T12 sequence (whole entry): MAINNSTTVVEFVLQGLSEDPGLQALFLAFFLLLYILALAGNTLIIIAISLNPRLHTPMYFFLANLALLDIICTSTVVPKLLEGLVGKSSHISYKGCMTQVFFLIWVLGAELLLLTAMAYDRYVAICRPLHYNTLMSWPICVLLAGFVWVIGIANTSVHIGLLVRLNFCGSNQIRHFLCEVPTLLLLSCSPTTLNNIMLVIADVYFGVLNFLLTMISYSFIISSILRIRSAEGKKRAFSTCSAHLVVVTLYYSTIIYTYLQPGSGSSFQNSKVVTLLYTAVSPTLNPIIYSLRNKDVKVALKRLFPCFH
The essentials:
as §1

Another test concerns the target T13, UniProt Q8VGU3.
T13 sequence (whole entry): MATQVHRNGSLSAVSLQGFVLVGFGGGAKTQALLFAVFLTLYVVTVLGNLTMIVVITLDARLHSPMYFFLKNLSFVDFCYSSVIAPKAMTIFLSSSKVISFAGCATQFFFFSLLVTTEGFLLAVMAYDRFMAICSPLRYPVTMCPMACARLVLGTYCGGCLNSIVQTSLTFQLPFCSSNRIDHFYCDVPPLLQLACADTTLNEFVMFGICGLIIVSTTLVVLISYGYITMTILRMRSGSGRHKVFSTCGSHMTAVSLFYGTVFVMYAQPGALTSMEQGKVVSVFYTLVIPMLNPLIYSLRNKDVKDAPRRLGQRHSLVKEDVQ
The essentials:
as §1

Another test deals with T14, UniProt Q8VGV1.
T14 sequence (whole entry): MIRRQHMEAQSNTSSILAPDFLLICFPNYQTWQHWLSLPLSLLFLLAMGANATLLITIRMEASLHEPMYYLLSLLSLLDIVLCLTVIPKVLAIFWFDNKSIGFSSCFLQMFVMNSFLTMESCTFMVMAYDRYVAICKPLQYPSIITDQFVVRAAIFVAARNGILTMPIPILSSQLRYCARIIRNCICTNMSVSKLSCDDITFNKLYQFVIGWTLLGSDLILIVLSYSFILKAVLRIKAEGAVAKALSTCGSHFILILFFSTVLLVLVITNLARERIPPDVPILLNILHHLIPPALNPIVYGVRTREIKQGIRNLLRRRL
The essentials:
as §1

For the next test, the target named is T15, UniProt Q8VGV7.
T15 sequence (whole entry): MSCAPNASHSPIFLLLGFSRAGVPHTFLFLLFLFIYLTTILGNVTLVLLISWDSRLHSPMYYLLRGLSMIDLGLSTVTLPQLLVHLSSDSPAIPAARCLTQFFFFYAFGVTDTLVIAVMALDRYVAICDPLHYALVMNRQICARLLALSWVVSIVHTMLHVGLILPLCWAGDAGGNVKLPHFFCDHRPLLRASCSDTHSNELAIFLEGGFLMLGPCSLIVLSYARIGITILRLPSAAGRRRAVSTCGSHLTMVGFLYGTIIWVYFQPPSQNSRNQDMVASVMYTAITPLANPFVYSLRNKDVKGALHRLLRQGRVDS
The essentials:
as §1

The target of another test is T16, UniProt Q8VGX3.
T16 sequence (whole entry): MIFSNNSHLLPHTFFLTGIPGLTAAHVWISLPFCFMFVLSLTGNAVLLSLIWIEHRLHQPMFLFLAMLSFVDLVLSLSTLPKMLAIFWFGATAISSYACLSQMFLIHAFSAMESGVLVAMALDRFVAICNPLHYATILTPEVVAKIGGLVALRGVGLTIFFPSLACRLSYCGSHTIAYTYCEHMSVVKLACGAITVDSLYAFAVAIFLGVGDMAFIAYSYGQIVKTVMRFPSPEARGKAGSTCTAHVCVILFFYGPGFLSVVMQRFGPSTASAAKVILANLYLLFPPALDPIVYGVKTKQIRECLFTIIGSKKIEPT
The essentials: as §1

A further test deals with T17, UniProt Q8VGX5.
T17 sequence (whole entry): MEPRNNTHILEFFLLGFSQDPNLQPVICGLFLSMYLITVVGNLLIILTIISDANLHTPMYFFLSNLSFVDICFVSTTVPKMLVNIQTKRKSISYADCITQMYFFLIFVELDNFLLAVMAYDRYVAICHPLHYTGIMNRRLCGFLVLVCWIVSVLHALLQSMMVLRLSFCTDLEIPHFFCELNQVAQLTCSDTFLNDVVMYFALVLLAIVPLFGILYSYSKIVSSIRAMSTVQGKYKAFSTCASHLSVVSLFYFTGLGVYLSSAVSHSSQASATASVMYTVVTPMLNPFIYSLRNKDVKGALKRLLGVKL
The essentials: as §1

SMILES strings stand for the structures.

As for `CC(=O)OCC=C(C)C`, the “odorant receptor agonist call” value with UniProt Q8VGC6, in the test with UniProt Q8VGJ5 and in the test with UniProt Q8VGX5 was “active” in each case. The “odorant receptor agonist call” value with UniProt Q8VGD7, with UniProt Q8VGH1, in the test with UniProt Q8VGJ1, with UniProt Q8VGJ3, with UniProt Q8VGL0 and with UniProt Q8VGL7 was “inactive” each time. The “odorant receptor agonist call” value with UniProt Q8VGM2, in the test with UniProt Q8VGP6, with UniProt Q8VGQ3, in the test with UniProt Q8VGT4, with UniProt Q8VGU3 and with UniProt Q8VGV1 was “inactive” each time. The “odorant receptor agonist call” value with UniProt Q8VGV7 and in the test with UniProt Q8VGX3 was “inactive” in each case.

For the compound `CC(C)=CC1CC(C)CCO1` (stereo not given), the “odorant receptor agonist call” value with UniProt Q8VGC6 was “inactive”.

On to `C=CCOC(=O)CCCCCC`, for which the “odorant receptor agonist call” value with UniProt Q8VGC6, with UniProt Q8VGD7, in the test with UniProt Q8VGH1, with UniProt Q8VGJ1, with UniProt Q8VGJ3 and with UniProt Q8VGJ5 was “inactive” each time. The “odorant receptor agonist call” value with UniProt Q8VGL0, in the test with UniProt Q8VGL7, in the test with UniProt Q8VGM2, with UniProt Q8VGP6, with UniProt Q8VGQ3 and in the test with UniProt Q8VGT4 was “inactive” each time. In addition, the “odorant receptor agonist call” value in the test with UniProt Q8VGU3, with UniProt Q8VGV1, with UniProt Q8VGV7, in the test with UniProt Q8VGX3 and with UniProt Q8VGX5 was “inactive” in each case.

The record behind these values is the M2OR odorant receptor database.
